Entries after “also recorded” stand apart in the source; their conditions may differ.
Experiments:
full-length human PARP2 = full-length human PARP2 (Homo sapiens, UniProt Q9UGN5); assay: PARP2 auto-poly-ADP-ribosylation, immunoblot with anti-PAR antibody; format: biochemical; conditions: compound 100 μM, 300 μM NAD+
Method in brief: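 Full-length human enzyme was recombinantly expressed in and purified from bacteria. Auto-PARylation was run in the absence and presence of test compound at 100 μM. Immunoblots were probed with anti-PAR antibody and band signal was quantified.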

[1] = target: catalytic domain of human PARP5a (Homo sapiens, UniProt O95271); assay: PARP5a auto-ADP-ribosylation, immunoblot with pan-ADPr binding reagent; format: biochemical; conditions: compound 100 μM, 300 μM NAD+
Sequence of catalytic domain of human PARP5a (O95271 1112-1317): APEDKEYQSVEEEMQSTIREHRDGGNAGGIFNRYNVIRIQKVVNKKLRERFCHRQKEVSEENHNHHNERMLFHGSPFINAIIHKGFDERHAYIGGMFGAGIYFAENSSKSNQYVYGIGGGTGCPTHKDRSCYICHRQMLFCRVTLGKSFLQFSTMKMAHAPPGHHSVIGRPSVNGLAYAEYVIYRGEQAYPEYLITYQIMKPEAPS

[2] = target: T1, catalytic domain of human PARP10 (Homo sapiens, UniProt Q53GL7); assay: PARP10 auto-ADP-ribosylation; format: biochemical; conditions: compound 100 μM; 300 μM NAD+; pan-ADPr binding reagent immunoblot
T1 sequence (Q53GL7 806-1025 limits assumed): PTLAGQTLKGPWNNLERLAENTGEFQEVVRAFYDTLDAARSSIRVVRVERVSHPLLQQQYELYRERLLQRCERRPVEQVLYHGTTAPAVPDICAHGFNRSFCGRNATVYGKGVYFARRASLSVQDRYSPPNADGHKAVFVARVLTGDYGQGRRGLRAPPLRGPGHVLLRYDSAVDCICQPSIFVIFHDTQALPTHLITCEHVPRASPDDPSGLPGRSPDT

[3] = system: HAP1 wild-type cell lysates; assay: Protein ADP-ribosylation in HAP1 wild-type cell lysates, immunoblot; format: biochemical, human; conditions: compound 100 μM; 600 μM NAD+; olaparib 100 μM as control
[4] = system: HAP1/PARP1-knockout cell lysates; assay: Protein ADP-ribosylation in HAP1/PARP1-KO cell lysates, immunoblot; format: biochemical, human; conditions: compound 100 μM; 600 μM NAD+; olaparib 100 μM as control
HeLa cells = assay: Cellular ADP-ribosylation in H2O2-stimulated HeLa cells; format: cell-based, human; conditions: H2O2 1 mM, inhibitor 100 μM, 20 minutes
Method in brief: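 HeLa cells were stimulated with H2O2 and treated without or with test compound at 100 μM. Cellular ADP-ribosylation was imaged by confocal microscopy using an AF1521 macrodomain-based pan-ADPr binding reagent. Lysates were immunoblotted with the same pan-ADPr reagent, with anti-GAPDH as loading control. Densitometry was normalized to loading controls, and significance was reported as p < 0.05 and p < 0.01.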

Sequence of full-length human PARP2 (Q9UGN5 whole entry): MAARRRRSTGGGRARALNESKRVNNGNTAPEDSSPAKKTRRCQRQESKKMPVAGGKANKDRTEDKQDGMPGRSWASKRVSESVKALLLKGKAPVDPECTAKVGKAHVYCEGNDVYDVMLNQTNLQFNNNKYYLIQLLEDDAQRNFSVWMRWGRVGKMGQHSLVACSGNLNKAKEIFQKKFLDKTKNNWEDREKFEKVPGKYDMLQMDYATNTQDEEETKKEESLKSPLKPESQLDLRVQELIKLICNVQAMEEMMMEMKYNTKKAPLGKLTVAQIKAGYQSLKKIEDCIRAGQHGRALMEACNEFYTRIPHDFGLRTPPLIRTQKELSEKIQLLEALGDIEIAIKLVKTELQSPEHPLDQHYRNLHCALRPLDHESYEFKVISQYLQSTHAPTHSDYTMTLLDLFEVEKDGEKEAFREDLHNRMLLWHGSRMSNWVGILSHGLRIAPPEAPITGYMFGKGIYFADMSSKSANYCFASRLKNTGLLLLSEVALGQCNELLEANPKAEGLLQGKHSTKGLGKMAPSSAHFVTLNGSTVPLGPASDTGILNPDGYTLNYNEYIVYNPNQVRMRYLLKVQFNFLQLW

CC(=O)c1cccc(COc2ccccc2C(N)=O)c1 [compound 3]
inhibition of PARP2-catalyzed auto-modification (PARylation) (full-length human PARP2): functions as an inhibitor for PARP2; also recorded: significantly inhibit
inhibition of PARP5a-catalyzed auto-ADP-ribosylation [1]: significantly decreased levels of ADP-ribosylation
inhibition of PARP10-catalyzed auto-ADP-ribosylation [2]: significantly decreased levels of ADP-ribosylation
inhibition of protein ADP-ribosylation in HAP1-WT cell lysates [3]: significantly higher than those of olaparib-treated ones
inhibition of protein ADP-ribosylation in HAP1/PARP1-KO cell lysates [4]: no significant differences to those of olaparib-treated ones and non-modified controls

CC(=O)c1cccc([C@H](C)Oc2ccccc2C(N)=O)c1 [compound 5]
inhibition of PARP2-catalyzed auto-modification (PARylation) (full-length human PARP2): reduced inhibition activities

CC(=O)c1cccc(CCOc2ccc(F)cc2C(N)=O)c1 [compound 8]
effect on cellular ADP-ribosylation triggered by H2O2 (HeLa cells): no significant impact

O=C(c1cc(Cc2n[nH]c(=O)c3ccccc23)ccc1F)N1CCN(C(=O)C2CC2)CC1 [olaparib, reference compound]
effect on cellular ADP-ribosylation triggered by H2O2 (HeLa cells): largely suppressed

CC(=O)c1cccc([C@@H](C)Oc2ccccc2C(N)=O)c1 [compound 4]
inhibition of PARP2-catalyzed auto-modification (PARylation) (full-length human PARP2): reduced inhibition activities

CC(=O)c1cccc(CCOc2ccccc2C(N)=O)c1 [compound 7]
effect on cellular ADP-ribosylation triggered by H2O2 (HeLa cells): no significant impact

CC(=O)c1cccc(CCCOc2ccccc2C(N)=O)c1 [compound 9]
inhibition of PARP2-catalyzed auto-modification (PARylation) (full-length human PARP2): reduced inhibition activities

From article PMC11571001 (ACS Medicinal Chemistry Letters, 2024)
